In experiment [1] the target is T1, Carboxypeptidase B2 (Homo sapiens, UniProt Q96IY4).
T1 sequence (Q96IY4 whole entry): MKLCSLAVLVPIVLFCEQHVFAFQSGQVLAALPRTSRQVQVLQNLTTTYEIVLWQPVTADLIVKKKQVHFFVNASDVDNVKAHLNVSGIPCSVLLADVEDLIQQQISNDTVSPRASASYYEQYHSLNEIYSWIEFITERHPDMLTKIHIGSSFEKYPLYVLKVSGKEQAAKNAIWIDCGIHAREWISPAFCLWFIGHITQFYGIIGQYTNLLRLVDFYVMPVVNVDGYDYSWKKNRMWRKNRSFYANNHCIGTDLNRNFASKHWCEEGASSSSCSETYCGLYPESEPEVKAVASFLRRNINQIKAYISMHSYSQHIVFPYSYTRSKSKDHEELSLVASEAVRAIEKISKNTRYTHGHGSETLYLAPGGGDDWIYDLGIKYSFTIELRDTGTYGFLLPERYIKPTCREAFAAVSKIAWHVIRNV
Kind of experiment: Inhibition of human activated TAFI using Hip-Arg as substrate incubated for 10 mins prior to substrate addition measured after 30 mins by spectrophotometric analysis in presence of dithiothreitol. A digest of the protocol: (§1)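 TAFI purified from human plasma, pre-mixed with 300 ng/mL thrombomodulin (25 °C, 3 min), then activated with 3 U/mL thrombin (25 °C, 30 min). 20 U/L TAFIa preincubated with compounds for 10 min at 25 °C. Hip-Arg (3.2 mM stock) in 0.1 M Tris pH 7.6, with or without 10 μM DTT final, for 30 min at 25 °C. Stopped with PIPES/Tween 20, cyanuric acid colour read at A405. IC50 taken from sigmoidal curves.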

Experiment [2] in a line: Inhibition of human carboxypeptidase N using Hip-Lys as substrate incubated for 10 mins prior to substrate addition measured after 30 mins by spectrophotometric analysis in presence of dithiothreitol. A digest of the protocol:
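Human plasma carboxypeptidase N at 50 U/L preincubated with compounds for 10 min at 37 °C. Then Hip-Lys (3.2 mM stock) in 0.1 M Tris pH 7.6 buffer with DTT, for 30 min at 37 °C. Stopped with PIPES/Tween 20, cyanuric acid colour, A405. IC50 from sigmoidal inhibition curves.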

The target of experiment [3] is T2, Carboxypeptidase B (Sus scrofa, UniProt P09955).
T2 sequence (P09955 whole entry): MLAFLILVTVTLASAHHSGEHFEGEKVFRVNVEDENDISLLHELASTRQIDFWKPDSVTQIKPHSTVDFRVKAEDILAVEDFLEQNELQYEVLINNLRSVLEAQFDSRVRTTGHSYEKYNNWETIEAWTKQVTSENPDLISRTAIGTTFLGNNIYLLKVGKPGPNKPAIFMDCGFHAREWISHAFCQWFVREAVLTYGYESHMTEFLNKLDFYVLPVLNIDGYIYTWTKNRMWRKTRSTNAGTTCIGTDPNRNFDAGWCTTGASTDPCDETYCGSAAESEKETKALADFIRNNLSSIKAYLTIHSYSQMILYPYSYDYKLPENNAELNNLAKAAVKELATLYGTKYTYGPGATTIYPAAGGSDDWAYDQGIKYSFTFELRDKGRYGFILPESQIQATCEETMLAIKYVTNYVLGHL
Kind of experiment: Inhibition of pig pancreatic carboxypeptidase B using Hip-Arg as substrate incubated for 10 mins prior to substrate addition measured after 30 mins by spectrophotometric analysis in presence of dithiothreitol. A digest of the protocol: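 Porcine pancreatic CPB at 20 U/L preincubated with compounds for 10 min at 25 °C. Then Hip-Arg (3.2 mM stock) in 0.1 M Tris pH 7.6 with 10 μM DTT final, for 30 min at 25 °C. Stopped with PIPES/Tween 20, cyanuric acid colour, absorbance at 405 nm. IC50 from sigmoidal inhibition curves.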

The target in experiment [4] is T2, Carboxypeptidase B. As to the kind of experiment: Inhibition of pig pancreatic carboxypeptidase B using Hip-Arg as substrate incubated for 10 mins prior to substrate addition measured after 30 mins by spectrophotometric analysis.
Experiment [5] concerns the target T1, Carboxypeptidase B2. Kind of experiment: Inhibition of human activated TAFI using Hip-Arg as substrate incubated for 10 mins prior to substrate addition measured after 30 mins by spectrophotometric analysis. The gist of the method: as §1
Experiment [6] can be described thus: Inhibition of human carboxypeptidase N using Hip-Lys as substrate incubated for 10 mins prior to substrate addition measured after 30 mins by spectrophotometric analysis. A digest of the protocol: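 Human plasma CPN (50 U/L) preincubated with compound at 37 °C for 10 min, then Hip-Lys (3.2 mM stock) added in 0.1 M Tris-HCl pH 7.6 (±10 μM DTT) for 30 min at 37 °C. Stopped with PIPES/Tween 20 buffer; cyanuric acid colour read at 405 nm; IC50 from sigmoidal inhibition curves.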

The nature of experiment [7]: Selectivity ratio of IC50 for pig pancreatic carboxypeptidase B to IC50 for human activated TAFI.
In experiment [8] the target is T3, Carboxypeptidase B2 (Homo sapiens) (UniProt Q96IY4).
T3 sequence (whole entry): T1 sequence (Q96IY4 whole entry)
Kind of experiment: Inhibition of human activated TAFI using Hip-Arg as substrate at 10 uM incubated for 10 mins prior to substrate addition measured after 30 mins by spectrophotometric analysis. A digest of the protocol: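 Plasma-purified human TAFI activated with thrombomodulin (25 °C, 3 min), then thrombin (25 °C, 30 min). TAFIa (20 U/L) preincubated with compound at 25 °C for 10 min. Hip-Arg substrate (3.2 mM stock) added in 0.1 M Tris-HCl pH 7.6 with or without 10 μM DTT, 30 min at 25 °C. Stopped with PIPES/Tween 20; cyanuric acid colour read at 405 nm; IC50 from sigmoidal curves.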

A further experiment is filed under the species Homo sapiens. Kind of experiment: Selectivity ratio of IC50 for human carboxypeptidase N to IC50 for human activated TAFI.

Activity calls are given as the source filed them. The rule behind the calls is not given here.

The IC50 is the concentration at which inhibition is half-maximal. `NCCCCCC(C[Se][Se]CC(CCCCCN)C(=O)O)C(=O)O` (stereo not given): the IC50 was 2 nM at Carboxypeptidase B2 [1]; 0.0086 µM in experiment [2]; 0.0011 µM at Carboxypeptidase B [3]; 110 µM at Carboxypeptidase B [4]; over 3800 µM on Carboxypeptidase B2 [5]; over 3800 µM in experiment [6].
As for `Nc1ncc(CC(C[Se][Se]CC(Cc2cnc(N)c(Cl)c2)C(=O)O)C(=O)O)cc1Cl` (stereo not given), the Ratio IC50 in [7] was determined as 3. Moreover, the concentration for half-maximal inhibition (IC50) on Carboxypeptidase B2 [1] is 0.025 nM; in experiment [2], over 3800 µM; on Carboxypeptidase B [3] it was 0.0015 µM; on Carboxypeptidase B [4], 370 µM; on Carboxypeptidase B2 [5] it was 3.3 µM; in experiment [6], over 3800 µM.
Turning to `CCOC(=O)C(C[Se]C(=O)CC)Cc1cnc(N)c(Cl)c1` (stereo not given), in experiment [7], the Ratio IC50 stood at 3. Also, the IC50 on Carboxypeptidase B2 [1] is 2600 nM; in experiment [2], over 3800 µM; at Carboxypeptidase B [3], 130 µM; on Carboxypeptidase B [4], over 3800 µM; against Carboxypeptidase B2 [5] it was over 3800 µM; in [6], over 3800 µM.
Consider `O[C@@H](CS)[C@@H](O)CS`, for which the inhibition entry in [8] was “inactive”.
As for `NCCCCCC(C[Se]C(=O)CCCc1ccccc1)C(=O)O` (stereo not given), the 50% inhibitory concentration (IC50) at Carboxypeptidase B2 [1] amounted to 4.1 nM; in experiment [2], 0.016 µM; on Carboxypeptidase B [3], 0.0032 µM; against Carboxypeptidase B [4] it was 1.5 µM; against Carboxypeptidase B2 [5], 1.6 µM; in experiment [6], 6 µM.
Regarding `CCOC(=O)C(CCCCCN)C[Se]C(=O)CC` (stereo not given), the IC50 was 30 nM at Carboxypeptidase B2 [1]; 0.16 µM in experiment [2]; 0.033 µM on Carboxypeptidase B [3]; 910 µM at Carboxypeptidase B [4]; 1.4 µM against Carboxypeptidase B2 [5]; 14 µM in experiment [6].
Take `CC(=O)SCC(CCCCCN)C(=O)O` (stereo not given): the Ratio IC50 in the experiment filed under Homo sapiens was determined as 40. For the same compound, the figures for the half-inhibitory concentration (IC50) (against Carboxypeptidase B [4]; on Carboxypeptidase B2 [5]; in experiment [6]) were 1.4 µM, 3.8 µM and 160 µM, respectively.
For `CCOC(=O)C(CS)CCCCCN` (stereo not given), in that order: 0.4, 260 µM, 62 µM and 25 µM.
Regarding `Nc1ccc(CC(C[Se][Se]CC(Cc2ccc(N)nc2)C(=O)O)C(=O)O)cn1` (stereo not given), in experiment [7], the Ratio IC50 turned out to be 3. Also, the half-maximal inhibitory concentration (IC50) was 0.0022 nM at Carboxypeptidase B2 [1]; 0.00029 µM in [2]; 0.00019 µM at Carboxypeptidase B [3]; 0.28 µM on Carboxypeptidase B [4]; 0.2 µM against Carboxypeptidase B2 [5]; 4.2 µM in [6].
As for `CCC(=O)[Se]CC(CCCCCN)C(=O)O` (stereo not given), the half-maximal inhibitory concentration (IC50) was 1.1 nM at Carboxypeptidase B2 [1]; 0.018 µM in experiment [2]; 0.0011 µM at Carboxypeptidase B [3]; 1.9 µM against Carboxypeptidase B [4]; 0.76 µM at Carboxypeptidase B2 [5]; 2 µM in experiment [6].
Regarding `CCOC(=O)C(C[Se]C(=O)CC)Cc1ccc(N)nc1` (stereo not given), in experiment [7], the Ratio IC50 stood at 3. For the same compound, the 50% inhibitory concentration (IC50) was 890 nM at Carboxypeptidase B2 [1]; 1.7 µM in [2]; 2.5 µM on Carboxypeptidase B [3]; over 3800 µM at Carboxypeptidase B [4]; 180 µM against Carboxypeptidase B2 [5]; 15 µM in [6].
On to `NCCCCCC(C[Se]C(=O)CCc1ccccc1)C(=O)O` (stereo not given), for which the IC50 at Carboxypeptidase B2 [1] turned out to be 5.3 nM; in [2], 0.014 µM; at Carboxypeptidase B [3] it was 0.0032 µM; at Carboxypeptidase B [4], 1.4 µM; against Carboxypeptidase B2 [5], 2 µM; in experiment [6] it was 1.7 µM.
For `CCOC(=O)C(CCCCCN)CSC(C)=O` (stereo not given), the IC50 against Carboxypeptidase B [4] is 19 µM; against Carboxypeptidase B2 [5], 310 µM; in experiment [6], over 3800 µM.
Take `NCCCCCC(CS)C(=O)O` (stereo not given): the IC50 at Carboxypeptidase B2 [5] is 0.034 µM; in experiment [6] it was 1.4 µM.
Regarding `CC(C)[C@H](NC(=O)CCc1ccccc1)P(=O)(O)C[C@@H](CCCCCN)C(=O)O`, the half-maximal inhibitory concentration (IC50) against Carboxypeptidase B [4] stood at 0.0049 µM; against Carboxypeptidase B2 [5], 0.0055 µM; in experiment [6], 6.7 µM.

These data come from ChEMBL document CHEMBL2163288, “Design and characterization of a selenium-containing inhibitor of activated thrombin-activatable fibrinolysis inhibitor (TAFIa), a zinc-containing metalloprotease” (J Med Chem, 2012).
